How the values were obtained:
β-lactamase = β-lactamase (Enterobacter cloacae, UniProt P05364); experiment: β-Lactamase promiscuous inhibitor assay; assay type: biochemical; settings: in the absence of Triton X-100
K18PL tau [1] = target: T1, K18PL tau (Homo sapiens, UniProt P10636, P618L); experiment: Primary qHTS K18PL tau fibrillization, ThT fluorescence readout; assay type: biochemical; settings: for 1° ThT Screen Curve class / 1° ThT Screen Log IC50: ThT fluorescence; for 1° ThT Screen Log IC50: printed as Log IC50; for 1° ThT Screen % Inhib: maximum % inhibition of ThT fluorescence
In short: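 Screen used K18PL tau (15 µM) with Alexa Red-labelled K18PL and 40 µM heparin stock, plus compound at six five-fold dilutions (56 µM–18 nM), run 6 h at 37°C. ThT was added (12.5 µM final, 100 mM glycine pH 8.5) for 1 h at room temperature; read ex 450/em 510 nm. Percent inhibition was computed versus median K18KD and DMSO controls, then pattern-corrected, with concentration-response curves fitted and classified. Single determinations per concentration.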

K18PL tau [2] = target: T1, K18PL tau; experiment: Primary qHTS K18PL tau assembly, fluorescence polarization; assay type: biochemical; settings: for 1° FP Screen Log IC50: printed as Log IC50; for 1° FP Screen % Inhib: maximum % inhibition of FP
In short: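 K18PL (30 µM stock with 0.24 µM Alexa Red-labelled K18PL) received compound at six five-fold dilutions (56 µM–18 nM), then heparin, and incubated 6 h at 37°C. FP was read after ThT (ex 555, em 632 nm, P/S channels); mP = 1000*(S−G*P)/(S+G*P), G = 1. Inhibition was normalised to non-fibrillizing K18KD and DMSO wells, pattern-corrected, and curve-fitted and classified. Single determinations.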

[3] = Activity in other PubChem / NIH Chemical Genomics Center screens
K18PL tau [4] = target: T1, K18PL tau; experiment: Repeat K18PL tau ThT fluorescence assay; assay type: biochemical; settings: repeat testing of screening hits, maximum percent inhibition
In short: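 Retesting of K18PL heparin-induced fibrillization used duplicate samples at each concentration, with the highest tested concentration 80 µM. ThT was read at 12.5 µM final in 100 mM glycine, pH 8.5, with excitation 450 nm and emission 510 nm. IC50 and percent inhibition at the top concentration were derived.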

full-length tau40 = full-length tau40 (Homo sapiens, UniProt P10636); experiment: Tau40 ThT fluorescence assay; assay type: biochemical; settings: inhibition of ThT fluorescence, compound 50 µM
[5] = Alexa Red total fluorescence; settings: percent inhibition of Alexa Red total fluorescence
In short: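 Alexa Red total fluorescence was computed from the qHTS FP S and P channel readings as TF = S + 2*P. It was expressed as a percentage of the DMSO control value, with values >30% flagged as potential fluorescence interference.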

Tau40 = Tau40 (Homo sapiens, UniProt P10636); experiment: SEC of Tau40 fibrillization reaction post-centrifugation supernatants; assay type: biochemical; settings: 50 µM MLS000062428
In short: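 Tau40 (50 µM) was incubated with heparin (20 µM) ± test compound in 100 mM sodium acetate, pH 7.0, for 5 days at 37°C. A no-heparin control was included. Reactions were spun at 40,000 g for 30 min, and supernatants were run on Superdex 200 at 0.4 ml/minute. Void volume was set by blue dextran, with BSA and cytochrome c as markers.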

K18PL tau [6] = target: T1, K18PL tau; experiment: K18PL tau centrifugation; assay type: biochemical; settings: compound 100 µM, Table 1 hits
In short: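 Heparin-induced K18PL fibrillization was run with test compound at a single concentration of 100 µM or with DMSO vehicle, then centrifuged to sediment fibrils. Supernatant and pellet fractions were analysed by SDS-PAGE, and the percentage of tau remaining in the soluble fraction was determined.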

[7] = target: tau-mediated MT assembly (K18 tau, bovine brain tubulin) (Homo sapiens, UniProt P10636); experiment: Tau-mediated MT assembly assay; assay type: biochemical; settings: 50 µM compound, 40 µM K18, 30 µM tubulin
Sequence of tau-mediated MT assembly (K18 tau, bovine brain tubulin) (P10636 561-686): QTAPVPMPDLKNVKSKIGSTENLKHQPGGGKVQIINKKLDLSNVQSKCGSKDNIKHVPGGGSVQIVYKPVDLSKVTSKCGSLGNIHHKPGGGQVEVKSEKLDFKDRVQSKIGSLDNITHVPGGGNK

T1 sequence (P10636 561-686 P618L): as the sequence (P10636 561-686) above, with P58L counted along it
Sequence of β-lactamase (P05364 21-381): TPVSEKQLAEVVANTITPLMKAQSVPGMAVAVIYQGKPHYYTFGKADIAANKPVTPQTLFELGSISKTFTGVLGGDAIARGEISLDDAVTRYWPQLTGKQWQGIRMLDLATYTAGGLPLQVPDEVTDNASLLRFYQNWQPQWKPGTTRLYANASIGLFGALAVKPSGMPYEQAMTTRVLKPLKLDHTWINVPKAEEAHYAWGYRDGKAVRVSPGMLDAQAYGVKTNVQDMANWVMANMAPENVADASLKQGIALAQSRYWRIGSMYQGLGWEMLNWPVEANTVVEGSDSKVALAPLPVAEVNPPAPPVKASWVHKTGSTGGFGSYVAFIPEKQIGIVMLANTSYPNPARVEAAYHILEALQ
Sequence of Tau40 (P10636 1-441 isoform P10636-8): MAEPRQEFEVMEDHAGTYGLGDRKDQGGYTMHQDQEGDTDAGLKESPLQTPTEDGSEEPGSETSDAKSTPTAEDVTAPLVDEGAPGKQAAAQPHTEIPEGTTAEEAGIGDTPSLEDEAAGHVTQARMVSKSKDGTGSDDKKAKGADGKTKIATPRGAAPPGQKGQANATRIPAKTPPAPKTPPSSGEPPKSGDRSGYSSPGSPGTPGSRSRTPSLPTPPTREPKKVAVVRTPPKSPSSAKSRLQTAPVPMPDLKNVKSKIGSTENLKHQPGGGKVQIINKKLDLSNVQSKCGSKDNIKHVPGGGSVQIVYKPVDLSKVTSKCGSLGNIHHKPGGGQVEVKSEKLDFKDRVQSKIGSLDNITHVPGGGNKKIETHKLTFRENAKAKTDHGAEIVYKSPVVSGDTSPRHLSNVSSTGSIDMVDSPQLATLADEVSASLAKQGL
Sequence of full-length tau40 (P10636 1-441 isoform P10636-8): as above

| 1° ThT Screen Curve class (K18PL tau [1]) | 1° ThT Screen Log IC50 (K18PL tau [1]) | 1° ThT Screen % Inhib (K18PL tau [1]) | 1° FP Screen Log IC50 (K18PL tau [2]) | Repeat ThT Assay % Inhib (K18PL tau [4]) | Compound | promiscuity in other screens [3] | also measured |
| --- | --- | --- | --- | --- | --- | --- | --- |
| – | – | – | – | – | NS(=O)(=O)c1cc(C(=O)O)c(NCc2ccco2)cc1Cl [Furosemide] | – | β-lactamase inhibition (β-lactamase): 3% |
| 2.1 | −5.0 | 80% | −5.3 | – | CCOC(=O)c1nn(-c2ccccc2)c(=O)c2c(N)scc12 [MLS000034832] | do not show signs of promiscuity | – |
| 1.2 | −5.4 | 65% | −5.1 | 84% | CCn1c(CSc2nccn2C)nc2cc(C(=O)O)ccc21 [MLS000058666] | – | Tau40 % Inhib (full-length tau40): 81%; 1° FP Screen Curve class (K18PL tau [2]): 1.2; 1° FP Screen % Inhib (K18PL tau [2]): 41%; Total Fluor % Inhib [5]: <10% |
| 2.1 | −5.0 | 94% | −5.0 | 97% | CCOC(=O)c1nn(-c2ccc(OC)cc2)c(=O)c2c(N)scc12 [MLS000062428] | do not show signs of promiscuity | oligomeric tau species in post-centrifugation supernatant (Tau40; eluted in column void volume): detectable oligomeric species; amount of monomeric tau in post-centrifugation supernatant (Tau40; relative to untreated fibrillization reaction): appreciable increase; Tau40 % Inhib (full-length tau40): 64%; 1° FP Screen Curve class (K18PL tau [2]): 2.2; 1° FP Screen % Inhib (K18PL tau [2]): 46%; Total Fluor % Inhib [5]: 49%; Centrifugation % Soluble (K18PL tau [6]): 80% |
| – | – | – | – | – | CC(=O)c1c(O)c(C)c(O)c(Cc2c(O)c3c(c(C(=O)/C=C/c4ccccc4)c2O)OC(C)(C)C=C3)c1O [Rottlerin] | – | β-lactamase inhibition (β-lactamase): 53% |
| – | – | – | – | – | CN(C)c1ccc2nc3ccc(=[N+](C)C)cc-3sc2c1 [methylene blue, reference compound] | active in a high percentage of PubChem screens | effect on tau-mediated tubulin polymerization [7]: significant diminution |

| Compound | 1° ThT Screen Curve class (K18PL tau [1]) | 1° ThT Screen Log IC50 (K18PL tau [1]) | 1° ThT Screen % Inhib (K18PL tau [1]) | 1° FP Screen Log IC50 (K18PL tau [2]) | Repeat ThT Assay % Inhib (K18PL tau [4]) | promiscuity in other screens [3] | also measured |
| --- | --- | --- | --- | --- | --- | --- | --- |
| CN(C(=S)Nc1cccnc1)c1ccc(O)cc1 [MLS000339510] | – | −5.7 | – | −5.5 | – | – | – |
| CC(N)[C@H](O)c1ccc(O)c(O)c1 (stereo partly drawn) [NCGC00093795] | – | −5.5 | – | −5.7 | 103% | – | – |
